Test results reported in ChEMBL document CHEMBL1140161, “Structure-activity relationships in 1,4-benzodioxan-related compounds. 9. From 1,4-benzodioxane to 1,4-dioxane ring as a promising template of novel alpha1D-adrenoreceptor antagonists, 5-HT1A full agonists, and cytotoxic agents” (J Med Chem, 2008).

Columns and labels:
[1] = molecular target: T1, 5-hydroxytryptamine receptor 1A (Homo sapiens, UniProt P08908); assay: Displacement of [3H]8-OH-DPAT from human cloned 5HT1A receptor expressed in human HeLa cells; type: cell-based
T1 sequence (P08908 whole entry): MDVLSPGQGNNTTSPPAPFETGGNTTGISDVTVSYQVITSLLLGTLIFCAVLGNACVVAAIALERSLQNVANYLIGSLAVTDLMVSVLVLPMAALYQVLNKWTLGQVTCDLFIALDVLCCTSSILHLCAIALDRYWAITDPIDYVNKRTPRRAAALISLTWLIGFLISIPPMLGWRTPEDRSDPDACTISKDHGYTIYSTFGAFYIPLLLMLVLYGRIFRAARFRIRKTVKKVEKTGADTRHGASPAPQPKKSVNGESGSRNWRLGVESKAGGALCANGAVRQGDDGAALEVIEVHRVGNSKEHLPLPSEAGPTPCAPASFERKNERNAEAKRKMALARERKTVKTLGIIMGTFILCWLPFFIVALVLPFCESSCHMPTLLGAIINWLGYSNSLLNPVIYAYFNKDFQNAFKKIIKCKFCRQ

[2] = molecular target: T2, Alpha-1D adrenergic receptor (Rattus norvegicus) (UniProt P23944); assay: Antagonist activity at Alpha-1D adrenoceptor in Wistar rat thoracic aorta assessed as inhibition of (-)-noradrenaline-induced contraction after 30 mins; type: functional, tissue-based
T2 sequence (whole entry): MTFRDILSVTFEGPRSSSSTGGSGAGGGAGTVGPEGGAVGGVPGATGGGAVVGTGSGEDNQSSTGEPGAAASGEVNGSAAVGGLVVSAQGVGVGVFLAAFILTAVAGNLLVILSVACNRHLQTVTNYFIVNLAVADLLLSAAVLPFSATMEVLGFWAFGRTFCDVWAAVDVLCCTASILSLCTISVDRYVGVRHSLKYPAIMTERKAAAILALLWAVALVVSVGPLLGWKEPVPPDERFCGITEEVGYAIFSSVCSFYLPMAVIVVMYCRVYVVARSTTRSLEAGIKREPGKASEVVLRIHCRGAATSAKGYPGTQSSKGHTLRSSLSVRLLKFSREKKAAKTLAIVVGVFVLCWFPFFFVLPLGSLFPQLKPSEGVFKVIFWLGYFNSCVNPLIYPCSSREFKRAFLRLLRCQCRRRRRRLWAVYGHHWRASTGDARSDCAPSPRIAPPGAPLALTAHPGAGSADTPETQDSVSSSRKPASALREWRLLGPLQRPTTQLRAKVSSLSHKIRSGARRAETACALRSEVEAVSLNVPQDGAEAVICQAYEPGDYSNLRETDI

[3] = molecular target: T3, 5-hydroxytryptamine receptor 1A (Homo sapiens) (UniProt P08908); assay: Agonist activity at human cloned 5HT1A receptor expressed in human HeLa cell membrane assessed as stimulation of [35S]GTPgammaS binding; type: functional, cell membranes
T3 sequence (whole entry): T1 sequence (P08908 whole entry)
Outline: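 Membranes from HeLa cells expressing cloned human 5-HT1A receptor; agonist-stimulated [35S]GTPγS binding measured. pD2 is the negative log of the agonist concentration giving 50% of maximal [35S]GTPγS binding stimulation; values from two to three experiments.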

[4] = molecular target: T3, 5-hydroxytryptamine receptor 1A (Homo sapiens); assay: Agonist activity at human cloned 5HT1A receptor expressed in HeLa cell membrane assessed as stimulation of [35S]GTPgammaS binding relative to 5-hydroxytryptamine; type: functional, cell membranes
Outline: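 Activation measured as [35S]GTPγS binding in membranes from HeLa cells expressing cloned human 5-HT1A receptor. pD2 is the negative log of agonist concentration giving 50% of maximal stimulation, from two to three experiments agreeing within 20%. Efficacy is given relative to 5-HT.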

[5] = system: PC-3; assay: Induction of apoptosis in human PC3 cells assessed as translocation of phosphatidylserine at 50 uM after 48 hrs by annexin V-FITC staining and cytofluorimetric analysis; type: functional
Outline: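 PC-3 prostate cancer cells exposed to compound for 48 h, then stained with annexin V-FITC to detect externalized phosphatidylserine. Read-out by flow cytometry as mean fluorescence intensity (MFI), against untreated and vehicle-treated cells.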

Row | Compound | Ki [1] [nM] | pKb [2] | pD2 [3] | %max [4] | Flu intensity [5]
1 | COc1ccccc1OCCNC[C@@H]1COC(c2ccccc2)(c2ccccc2)CO1 | 7.59 | 7.71 | – | – | –
2 | COc1cccc(OC)c1OCCNC[C@@H]1COC(c2ccccc2)(c2ccccc2)CO1 | 229 | 7.38 | – | – | –
3 | c1ccc(OCCNC[C@@H]2COCC(c3ccccc3)(c3ccccc3)O2)cc1 | 0.589 | 7.6 | 9.11 | 77.1 | 76.98
4 | COc1ccccc1OCCNC[C@@H]1COCC(c2ccccc2)(c2ccccc2)O1 | 0.661 | 8.32 | 9.4 | 81.5 | –
5 | COc1cccc(OC)c1OCCNC[C@@H]1COCC(c2ccccc2)(c2ccccc2)O1 | 1.41 | 7.22 | 8.28 | 106 | –
6 | c1ccc(OCCNC[C@@H]2COC(c3ccccc3)(c3ccccc3)CO2)cc1 | 37.2 | 7.19 | – | – | –
7 | c1ccc(OCCNC[C@@H]2CO[C@H](c3ccccc3)CO2)cc1 (relative stereo) | 25.7 | 7.05 | – | – | –
8 | COc1ccccc1OCCNC[C@@H]1COC[C@H](c2ccccc2)O1 (relative stereo) | 4.17 | 7.2 | – | 78.1 | –
9 | c1ccc(OCCNC[C@@H]2COC[C@@H](c3ccccc3)O2)cc1 (relative stereo) | 52.5 | 6.38 | – | – | –
10 | COc1cccc(OC)c1OCCNC[C@@H]1CO[C@H](c2ccccc2)CO1 (relative stereo) | 257 | 6.08 | – | – | –
11 | c1ccc(OCCNC[C@@H]2COC[C@H](c3ccccc3)O2)cc1 (relative stereo) | 53.7 | 6.77 | – | – | –
12 | COc1ccccc1OCCNC[C@@H]1COC[C@@H](c2ccccc2)O1 (relative stereo) | 6.03 | 7.83 | – | – | –
13 | COc1cccc(OC)c1OCCNC[C@@H]1COC[C@@H](c2ccccc2)O1 (relative stereo) | 417 | 7.11 | – | – | –
14 | COc1cccc(OC)c1OCCNC[C@@H]1COC[C@H](c2ccccc2)O1 (relative stereo) | > 1000 | 6.55 | – | – | –
15 | COc1cccc(OC)c1OCCNC[C@@H]1CO[C@@H](c2ccccc2)CO1 (relative stereo) | 234 | 7.26 | – | – | –
16 | COc1ccccc1OCCNC[C@@H]1CO[C@@H](c2ccccc2)CO1 (relative stereo) | 38.9 | 7.48 | – | – | –
17 | COc1ccccc1OCCNC[C@@H]1CO[C@H](c2ccccc2)CO1 (relative stereo) | 3.47 | 6.84 | 7.88 | 85.5 | –
18 | c1ccc(OCCNC[C@@H]2CO[C@@H](c3ccccc3)CO2)cc1 (relative stereo) | 148 | 6.56 | – | – | –
